# RGS4 block – inhibitors of human RGS4; P49798; HEK293 M3R/RGS4 inducible, Fluo-4 calcium flux; stronger effect = higher value; triggered by carbachol at its EC20; B-score at 10 µM; 0.45% of 310,000 active; AID 463165;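 active = B-score, a plate-corrected calcium signal, over three deviations above library mean, with baseline fluorescence within five deviations of library mean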;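 also: RGS4 expression induced by doxycycline in cells with stable M3 receptor; B-score is computed from the integrated fluorescence ratio over baseline after carbachol; higher B-score means a larger calcium signal and so more RGS4 inhibition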
# Target sequence (P49798 whole entry, looked up): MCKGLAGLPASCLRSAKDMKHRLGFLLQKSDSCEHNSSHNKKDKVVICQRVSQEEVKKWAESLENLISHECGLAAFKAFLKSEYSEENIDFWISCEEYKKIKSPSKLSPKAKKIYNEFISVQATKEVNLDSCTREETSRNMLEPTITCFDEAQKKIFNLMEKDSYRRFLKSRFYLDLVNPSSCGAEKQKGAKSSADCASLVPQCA
# MrgX1 antagonist – blocks BAM8-22 activation of human MrgX1 receptor | B-score at 10 µM | MRGX1-HEK293 calcium flux, Fluo-4, BAM8-22 antagonism; stronger effect = lower value | Q96LB2 | 1.3% of 310,000 active;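 active = calcium-response B-score plate-corrected more than 3 library SD below zero, starting fluorescence within 5 deviations, no agonist response on first addition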;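 also: peak minus trough fluorescence over baseline after final BAM8-22 challenge near maximal dose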
# Target sequence (Q96LB2 whole entry, looked up): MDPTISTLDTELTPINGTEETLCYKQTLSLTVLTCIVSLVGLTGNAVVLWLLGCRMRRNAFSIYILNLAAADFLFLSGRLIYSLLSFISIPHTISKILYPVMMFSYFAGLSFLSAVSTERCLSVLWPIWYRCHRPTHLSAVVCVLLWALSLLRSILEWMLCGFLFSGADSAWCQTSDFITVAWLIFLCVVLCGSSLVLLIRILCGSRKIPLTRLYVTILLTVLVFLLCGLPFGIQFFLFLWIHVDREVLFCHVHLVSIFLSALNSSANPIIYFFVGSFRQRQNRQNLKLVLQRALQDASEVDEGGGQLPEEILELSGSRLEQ
# MrgX1 agonist – human MrgX1 receptor agonism, primary screen. B-score at 10 µM. AID 588627. MrgX1-HEK293 cells, Fluo-4 calcium fluorescence, agonist mode; stronger effect = higher value. 0.44% of 310,000 active. Q96LB2;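 active = calcium response B-score plate-corrected fluorescence ratio at least 3 library SD, with starting fluorescence B-score inside 5 SD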
#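 Material: HEK293 cells stably expressing human MrgX1 receptor | Quantity: 15,000 cells per well | Times: Cells plated overnight, dye loaded 0.5 h 37 °C, 0.5 h room temperature | Measured by: Kinetic Fluo-4 NW fluorescence of intracellular calcium | Control set: Positive and negative controls per plate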
# MrgX1 allo act – human MrgX1 positive allosteric modulation, primary screen. MrgX1-HEK293, Fluo-4 calcium flux, FDSS; stronger effect = higher value. B-score at 10 µM. 0.63% of 310,000 active. AID 588675;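 active = plate-corrected calcium response at least 3 library SD above typical, normal starting fluorescence, not activating the receptor alone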;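 also: compound read alongside a low EC10 to EC30 dose of BAM8-22 agonist; peak minus trough fluorescence over baseline measured at the second addition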
# RGS4 pot – RGS4 potentiation or activation; HEK293 M3R/inducible RGS4, carbachol calcium flux Fluo4; stronger effect = lower value; B-score at 10 µM; 0.92% of 310,000 active; AID 463111;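 active = B-score of the integrated calcium signal more than 4 SD below the library mean, with starting fluorescence not abnormally high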;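 also: negative B-score means reduced calcium response which marks RGS4 activation or potentiation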
#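 test system = HEK293 cells with stable M3R and inducible RGS4 | schedule = recording 10 s baseline at 1 Hz, 100 s post-agonist | technique = Fluo4-AM (2 µM) calcium-flux fluorescence, kinetic read | measure = Agonist-evoked peak-minus-minimum fluorescence over baseline, integrated ratio, B score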
# MrgX1 ant reconf – reconfirmed antagonist of human MrgX1 receptor signaling; shares compounds with MrgX1 antagonist; MrgX1-HEK293, BAM8-22 calcium flux, Fluo-4; stronger effect = lower value; remaining BAM8-22 calcium response % of control (stronger effect = lower value), % at 10 µM; 19% of 2,300 active;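 active = remaining agonist calcium response no higher than 100% minus 3 SD of agonist-only control wells, with starting fluorescence near control levels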;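 also: agonist BAM8-22 given at a near maximal EC90 to ECmax level; peak minus minimum fluorescence divided by baseline after agonist addition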
# HEK293 Ca flux – MrgX1 antagonist counter-screen hit in parental HEK293 cells; shares compounds with MrgX1 antagonist; Fluo-4 calcium fluorescence, FDSS; fluorescence ratio F(max-min)/F0 at 10 µM; 2% of 4,000 active;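 active = duplicate-averaged calcium fluorescence ratio at least three times the standard deviation of buffer wells, a nonspecific response in parental cells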
# HEK293 Ca counter – MrgX1 allosteric activator counter-screen hit in parental HEK293 cells; shares compounds with MrgX1 antagonist; parental HEK293 calcium flux, Fluo-4 fluorescence ratio; stronger effect = higher value; fluorescence ratio F(max-min)/F0 at 10 µM; 0.4% of 4,000 active;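 active = calcium fluorescence ratio, averaged over duplicates, at least 3 SD of the buffer-well ratio, meaning a nonspecific response in receptor-free cells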;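 also: untransfected parental HEK293 lacking MrgX1 used as counterscreen for MrgX1 allosteric activators; fluorescence change taken during the second addition on a kinetic imager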
# HEK293 Ca cntr2 – MrgX1 activator counter-screen hit in parental HEK293 cells; shares compounds with MrgX1 antagonist; AID 624115; Fluo-4 calcium fluorescence (FDSS); stronger effect = higher value; fluorescence ratio F(max-min)/F0 at 10 µM; 8.7% of 4,000 active;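 active = calcium fluorescence ratio at least three times the spread of buffer wells, meaning a non-specific response in parental cells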
# Numbers without * were called inactive; i = inactive; . = not tested or not shown. Shown are actives, neighbours in structure and some others; about 3.5% of the full set was active somewhere.
SMILES,RGS4 block,MrgX1 antagonist,MrgX1 agonist,MrgX1 allo act,RGS4 pot,MrgX1 ant reconf,HEK293 Ca flux,HEK293 Ca counter,HEK293 Ca cntr2
CC(C)(C)CN1CCNC(=O)C1CC(=O)NCCN1CCCc2ccccc21 (stereo unspecified),i,i,i,i,i,.,.,.,.
Cc1cccc(NC(=O)Nc2c(C)n(C)n(-c3ccccc3)c2=O)c1C,i,i,i,i,i,.,.,.,.
Cc1cccc(NC(=S)NNC(=O)c2ccc(Br)o2)c1,i,i,i,i,i,.,.,.,.
CSC1=NCCN1C(=O)c1ccc(Br)o1,i,-5.37*,i,i,i,i,i,i,i
N#C/C(=C/c1ccc(C(=O)O)cc1)C(=O)Nc1ccccc1,i,i,i,i,i,.,.,.,.
CC1(c2ccc(OC(F)F)cc2)NC(=O)N(CC(=O)Nc2ccc3c(c2)OCO3)C1=O (stereo unspecified),i,-6.33*,i,i,i,i,i,i,i
Cc1nc2ccccc2c(=O)n1-c1cccc(NC(=O)c2cccs2)c1,i,i,i,i,i,.,.,.,.
Cc1ccc(C)c(NC(=O)c2ccc(S(=O)(=O)N(C)CC3CCCO3)cc2)c1 (stereo unspecified),i,i,i,i,i,.,.,.,.
Cc1ccc(S(=O)(=O)N2CCCC2C(=O)NC2CCCCC2)cc1 (stereo unspecified),i,-13.7*,i,i,i,i,i,i,i
O=C1Cc2cc(S(=O)(=O)NCc3ccccc3Cl)cc3c2N1CCC3,i,i,i,i,i,.,.,.,.
COc1ccc(NC(=O)CNC(=O)c2nn(-c3ccc(OC)c(Cl)c3)c(=O)c3ccccc23)c(OC)c1,i,i,i,i,i,.,.,.,.
Cc1cnc(C(=O)OCC(=O)c2csc(N3CCCCC3)n2)cn1,i,-5.66*,i,i,i,i,i,i,i
CCCCCCCCCCOC(=O)Cn1c(COc2ccc(Cl)cc2)[n+](C)c2ccccc21,i,-10.3*,i,i,i,i,i,i,i
Oc1ccc(C(=S)N2CCCCC2)cc1,i,-4.82*,i,i,i,i,i,i,i
O=C(Cc1ccccc1)Nc1ncccn1,i,i,i,i,i,.,.,.,.
CC(=O)N1c2ccc(S(=O)(=O)N3CCC(C(=O)Nc4cccc(Cl)c4)CC3)cc2CC1C (stereo unspecified),i,i,i,i,i,.,.,.,.
O=C(NCCO)c1ccc2nc(-c3ccco3)c(-c3ccco3)nc2c1,i,i,i,i,i,.,.,.,.
Cc1ccc(-c2cc(Cc3ccc(F)cc3)c(=O)[nH]n2)cc1,i,i,i,i,i,.,.,.,.
Cc1c(Cl)cccc1NC(=S)NCCCN(C)C,i,-5.52*,i,i,i,i,i,i,i
Cc1noc(C)c1-c1nc(CS(=O)(=O)c2ccccc2)no1,i,i,i,i,i,.,.,.,.
Nc1nc(-c2ccc(Br)cc2)cs1,i,i,i,i,i,.,.,.,.
CCCCc1ccc(NC(=O)CSc2nc3ncccc3[nH]2)cc1,i,-5.68*,i,i,i,i,i,i,i
Cc1onc(-c2ccccc2)c1CNC(=O)C1COc2ccccc2O1 (stereo unspecified),i,i,i,i,i,.,.,.,.
Cc1oc(-c2cccs2)nc1CN1CCN(CC(C)C)C(CCO)C1 (stereo unspecified),i,-4.53*,i,i,i,i,i,i,i
CN(C)CCCNc1ncnc2scc(-c3ccccc3)c12,i,i,i,i,i,.,.,.,.
SMILES,RGS4 block,MrgX1 antagonist,MrgX1 agonist,MrgX1 allo act,RGS4 pot,MrgX1 ant reconf,HEK293 Ca flux,HEK293 Ca counter,HEK293 Ca cntr2
COc1ccc(C(=O)N2CCOC2CNC(=O)C(=O)NCc2ccccc2Cl)cc1 (stereo unspecified),i,i,i,i,i,.,.,.,.
CC(C)C(=O)Nc1cccc(C(=O)Nc2ccc(S(=O)(=O)Nc3nccs3)cc2)c1,i,i,i,i,i,.,.,.,.
CCn1ccnc1CN1CCN(CCC(C)C)C(CCO)C1 (stereo unspecified),i,-6.19*,i,i,i,i,i,i,i
COc1ccc(S(=O)Cc2ccc(C(=O)N3CCN(C(=O)c4ccco4)CC3)o2)cc1 (stereo unspecified),i,i,i,i,i,.,.,.,.
CCN(CC)C(=O)CSc1nc2ccccc2c(=O)n1CCC(=O)NCc1ccc(F)cc1,i,i,i,i,i,.,.,.,.
C=CCNC(=O)CSc1nc2sccc2c(=O)n1-c1ccccc1,i,-5.09*,i,i,i,i,i,i,i
CCCCCCCCCCOC(=O)Cn1c(COc2ccccc2C)[n+](C)c2ccccc21,i,-11.8*,i,i,-7.42*,i,i,i,i
COc1ccc(-c2noc(N3CCCC(C(=O)Nc4ccc(F)cc4F)C3)n2)cc1 (stereo unspecified),i,-4.6*,i,i,i,i,i,i,i
N#CCSc1nnc(C2CCCCC2)n1Cc1ccccc1,i,-7.1*,i,i,i,i,i,i,i
CC(C)CN(C(=O)c1ccco1)C1CCS(=O)(=O)C1 (stereo unspecified),i,-4.85*,i,i,i,i,i,i,i
CN(C(=O)COC(=O)c1cccc(S(=O)(=O)N2CCCCC2)c1)C1CCS(=O)(=O)C1 (stereo unspecified),i,-6.05*,i,i,i,i,i,i,i
CCOC(=O)c1c(C)[nH]c2cc(Br)c(O)cc12,i,-7.4*,i,i,i,72.5%*,i,i,i
O=C(Nc1ncc2c(n1)-c1ccccc1CC2)c1ccc(Cl)cc1,i,-5.19*,i,i,i,i,i,i,i
C=C(C)CSc1nc(C)c(Cc2ccccc2)c(=O)[nH]1,i,-6.74*,i,i,i,85.2%*,i,i,i
CC(C)NC(=O)c1cc2cc(Br)ccc2oc1=O,i,i,i,i,i,.,.,.,.

# Assay outcomes as filed in PubChem BioAssay.
